NadD inh – inhibitors of Staphylococcus aureus NadD; AID 602399; 360,000 tested, 0.78% active; purified NadD enzyme, colorimetric absorbance read-out; inhibition, % at 20 µM; in the data active means inhibition above about 26%
CSN inh – blocks human CSN-mediated cullin deneddylation | Purified CSN, SCF-Nedd8-OG deneddylation, fluorescence polarization | AID 651999 | inhibition, % at 12.5 µM | 360,000 tested, 0.38% active | Q92905;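 active means pattern-corrected inhibition above about 35%, with an unprinted fluorescence ratio check between 0.5 and 1.5, limit read from the data, passing the limit was not always enough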;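 further: 0% = enzyme with substrate and 100% = substrate without enzyme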
Target sequence (Q92905 whole entry, looked up, one chain of several): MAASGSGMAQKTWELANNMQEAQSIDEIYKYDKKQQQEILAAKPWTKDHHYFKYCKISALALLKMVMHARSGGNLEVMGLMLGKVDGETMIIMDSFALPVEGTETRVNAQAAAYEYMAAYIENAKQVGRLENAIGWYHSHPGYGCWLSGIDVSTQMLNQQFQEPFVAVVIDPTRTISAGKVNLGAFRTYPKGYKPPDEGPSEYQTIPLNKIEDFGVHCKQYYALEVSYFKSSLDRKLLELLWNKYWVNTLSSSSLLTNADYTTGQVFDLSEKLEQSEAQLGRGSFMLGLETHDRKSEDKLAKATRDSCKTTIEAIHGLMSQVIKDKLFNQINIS
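Assay system: HEK293T-derived human Csn5 enzyme; quantity: 0.24 nM enzyme; medium: Tris/NaCl/DTT buffer, pH 7.5; also added: substrate SCFSkp2-Nedd8OG, 10 nM; doses: 12.5 µM compound; schedule: 90 min reaction at room temperature; signal: FP; read-out: % inhibition of substrate cleavage by Csn5; benchmarks: substrate-only high control, full reaction low control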
TPT1 inhibitor – blocks Candida albicans tRNA 2'-phosphotransferase; recombinant caTPT1, FP RNA substrate dephosphorylation; inhibition, % at 5 µM; 300,000 tested, 0.81% active; AID 1962;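 active means inhibition above the mean of all tested compounds plus 3 SD, set per screening campaign, cut at about 24% in these data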;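 further: plate controls were DMSO alone for no effect and ferristatin control at 100 nM for full effect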
Rpn11 inh – inhibitors of human proteasome Rpn11; human 26S proteasome, Ub4-pepOG fluorescence polarization; 20S core pre-blocked with epoxomicin; O00487; inhibition, % at 20 µM; 360,000 tested, 0.59% active;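 active means inhibition at 20 µM, scaled to each plate's controls, above about 33%, limit read from the data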
HNF4A DNA FP – change in binding of human HNF4 alpha to DNA. P41235. HNF4a-FITC DNA binding, fluorescence polarization, 1 h. activity change, % at 10 µM. 360,000 tested, 0.3% active; in the data active means activity change above about 30%, passing the limit was not always enough
PP1 inh – PP1-alpha (human) inhibition in PP5 counter-screen. P62136. 320,000 tested, 0.9% active. purified PP1alpha, OMFP fluorescence. inhibition, % at 6.7 µM. AID 2235;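 active means inhibition above the mean inhibition of all tested compounds plus 3 SD, computed separately for each screening campaign, cut at about 15% in these data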
Target sequence (P62136 whole entry, looked up): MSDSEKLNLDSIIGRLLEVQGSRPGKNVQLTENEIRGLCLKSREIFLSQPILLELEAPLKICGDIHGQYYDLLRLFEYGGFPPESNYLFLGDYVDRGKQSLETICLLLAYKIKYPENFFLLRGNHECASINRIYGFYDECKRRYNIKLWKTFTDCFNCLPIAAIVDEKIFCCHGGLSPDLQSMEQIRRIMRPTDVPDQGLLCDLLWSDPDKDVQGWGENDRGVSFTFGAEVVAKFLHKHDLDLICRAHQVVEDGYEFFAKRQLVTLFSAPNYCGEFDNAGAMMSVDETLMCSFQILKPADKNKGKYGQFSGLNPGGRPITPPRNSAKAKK
Rpn11 inh conf – confirmation of human proteasome Rpn11 inhibitors. shares compounds with Rpn11 inh. inhibition, % at 20 µM. purified human 26S proteasome, Ub4-pepOG fluorescence polarization; proteasome pretreated with epoxomicin. 1,900 tested, 29% active. AID 602318
MMP-2 counter-1 – MMP-2 (human) inhibition counter-screen; shares compounds with Rpn11 inh; recombinant MMP-2, FRET peptide cleavage fluorescence; inhibition, % at 20 µM; 1,900 tested, 4% active;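 further: human MMP-2 activated beforehand with APMA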
Thrombin inh – counter-screen for RPN11 inhibitors: inhibition of bovine thrombin | shares compounds with Rpn11 inh | bovine thrombin cleavage of Ub4-pepOG, fluorescence polarization | inhibition, % at 20 µM | 1,900 tested, 13% active;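 active means mean inhibition at least 40% at 20 µM, or signal 3 deviations below plate average, so some actives read negative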;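 further: plate controls were thrombin with DMSO for no effect and buffer wells lacking thrombin for full effect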
CSN5 deneddyl – Csn5 (human) deneddylation inhibition, single-concentration validation; 540 tested, 62% active; shares compounds with CSN inh; inhibition, % at 16.6 µM; Csn5 deneddylation of SCF-Nedd8OG, fluorescence polarization, 90 min; AID 720654; in the data active means inhibition above about 50%;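 further: 0% = DMSO with enzyme and 100% = no enzyme wells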
MMP-2 counter-2 – MMP-2 (human) inhibition, counter-screen for CSN hits; inhibition, % at 16.6 µM; recombinant MMP-2, FRET substrate fluorescence, 60 min; 540 tested, 33% active; AID 720655; shares compounds with CSN inh;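 active means corrected plate-normalized z-score of 5 or more, or -5 or less, or inhibition of 15% or more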;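 further: plate controls were DMSO wells with enzyme for no effect and buffer wells lacking MMP-2 for full effect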
Thrombin counter – counter-screen for CSN deneddylation inhibitors: bovine thrombin inhibition. shares compounds with CSN inh. bovine thrombin cleavage of Ub4-pepOG, fluorescence polarization. inhibition, % at 16.6 µM. 540 tested, 49% active. AID 720656;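 active means inhibition at or above a set limit, with a fluorescence interference ratio between 0.5 and a set maximum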
The depositor's hits bear a star. An excerpt weighted towards active compounds, which were near 2.7% of everything screened. Unless noted, no stated cut-off is given here; in the data, active means inhibition above about 40%; inactive means the rest.

Results for Cc1cc(C)c2oc(-c3ccc(C)c(NC(=S)NC(=O)c4cccs4)c3)nc2c1 ?
NadD inh: 28; CSN inh: 5; TPT1 inhibitor: -1; Rpn11 inh: -1; HNF4A DNA FP: 0; PP1 inh: -4

What do the screens show for `Clc1ccc(/C=N/Nc2nc(Cl)nc3ccccc23)cc1`?
NadD inh: 8; CSN inh: 3; TPT1 inhibitor: 3; Rpn11 inh: 10; HNF4A DNA FP: 1; PP1 inh: 6

How did CC(=O)N1C[C@H]2CON(C)[C@H]2C[C@H]1c1ccccc1 do in these assays?
NadD inh: 0; CSN inh: -3; Rpn11 inh: -5; HNF4A DNA FP: 1

What do the screens show for `O=C(COc1ccccc1)OCc1cc(-c2ccco2)on1`?
NadD inh: -8; CSN inh: 0; Rpn11 inh: 8; HNF4A DNA FP: 0; PP1 inh: -2

What do the screens show for `Cc1ccc(N(CC(=O)NCc2ccc(F)cc2)S(=O)(=O)c2c(C)n[nH]c2C)cc1`?
NadD inh: -2; CSN inh: 3; TPT1 inhibitor: 2; Rpn11 inh: -1; HNF4A DNA FP: 3; PP1 inh: -1

Results for COc1ccccc1C(=O)N/C(N)=N/c1nc2ccccc2o1 ?
NadD inh: -1; CSN inh: 14; TPT1 inhibitor: 14; Rpn11 inh: 59*; HNF4A DNA FP: 18; PP1 inh: 2; Rpn11 inh conf: 51*; MMP-2 counter-1: -38; Thrombin inh: 8

What do the screens show for `O=C(O)CN1C(=O)/C(=C\c2cc(Br)ccc2OCc2ccc(Cl)cc2Cl)SC1=S`?
NadD inh: 36*; CSN inh: 36*; TPT1 inhibitor: -3; Rpn11 inh: 80*; HNF4A DNA FP: -22; PP1 inh: -3; Rpn11 inh conf: 13; MMP-2 counter-1: 11; Thrombin inh: 79*; CSN5 deneddyl: 33; MMP-2 counter-2: 2; Thrombin counter: 8

What do the screens show for `COc1ccc2nc(C)cc(N/N=C/c3ccc(F)cc3)c2c1`?
NadD inh: 4; CSN inh: 45*; TPT1 inhibitor: 1; Rpn11 inh: 69*; HNF4A DNA FP: -3; PP1 inh: 6; Rpn11 inh conf: 4; MMP-2 counter-1: -27; Thrombin inh: -41; CSN5 deneddyl: 92*; MMP-2 counter-2: 16*; Thrombin counter: -10

How did CCN1/C(=C/c2ccc3cc(C)cc(C)c3[n+]2CC)Sc2cc(C)ccc21 do in these assays?
NadD inh: 15; CSN inh: 81*; Rpn11 inh: 170*; HNF4A DNA FP: 151*; Rpn11 inh conf: 89*; MMP-2 counter-1: -93; Thrombin inh: 135*; CSN5 deneddyl: 16; MMP-2 counter-2: 64*; Thrombin counter: 23*

Results for C=CCn1c(SCC(=O)Nc2ccc(-c3nc4ccc(C)cc4s3)cc2)nnc1-c1ccccc1 ?
NadD inh: 24; CSN inh: 20; TPT1 inhibitor: 9; Rpn11 inh: 64*; HNF4A DNA FP: 2; PP1 inh: 6; Rpn11 inh conf: 81*; MMP-2 counter-1: -18; Thrombin inh: -3

How did O=C1c2cccc(NCCCNCCO)c2C(=O)c2cccc(NCCCNCCO)c21 do in these assays?
NadD inh: 1; CSN inh: 94*; Rpn11 inh: 42*; HNF4A DNA FP: 42; Rpn11 inh conf: 21; MMP-2 counter-1: 38; Thrombin inh: -44; CSN5 deneddyl: -21; MMP-2 counter-2: 34*; Thrombin counter: -32

Results for Cc1sc2nc3c4ccccc4c(NCc4ccco4)nn3c(=O)c2c1C ?
NadD inh: 20; CSN inh: 64*; TPT1 inhibitor: 6; Rpn11 inh: 47*; HNF4A DNA FP: -1; PP1 inh: 2; Rpn11 inh conf: 0; MMP-2 counter-1: -13; Thrombin inh: -6; CSN5 deneddyl: 102*; MMP-2 counter-2: 7; Thrombin counter: 7

How did Nc1c(C(=O)OCC2CCCO2)c2nc3ccccc3nc2n1-c1ccc2c(c1)OCCO2 (centres undefined) do in these assays?
TPT1 inhibitor: 18; PP1 inh: 0

Results for CC(=O)NC1=NC(=O)/C(=C/c2cc(C)n(-c3cccc(C(=O)O)c3)c2C)S1 ?
NadD inh: 4; CSN inh: 61*; Rpn11 inh: 136*; HNF4A DNA FP: 49*; Rpn11 inh conf: active; MMP-2 counter-1: 40*; Thrombin inh: 136*; CSN5 deneddyl: -34; MMP-2 counter-2: 16*; Thrombin counter: 53*

How did N#C/C(=C\c1cn(CCOc2ccccc2)c2ccccc12)C(=O)NCC1CCCO1 (centres undefined) do in these assays?
NadD inh: 3; CSN inh: -6; TPT1 inhibitor: -2; Rpn11 inh: 0; HNF4A DNA FP: -3; PP1 inh: 4

How did CN1CCC[C@H]1CCNc1ccc2c(=O)c3ccccc3n(C)c2c1 do in these assays?
NadD inh: 28; CSN inh: 5; Rpn11 inh: 48*; HNF4A DNA FP: 6; Rpn11 inh conf: -9; MMP-2 counter-1: 6; Thrombin inh: -25

How did CCc1ccc(N2CC(C(=O)OCC(=O)N(CC)c3c(N)n(Cc4ccccc4)c(=O)[nH]c3=O)CC2=O)cc1 (centres undefined) do in these assays?
NadD inh: -2; CSN inh: -1; Rpn11 inh: -1; HNF4A DNA FP: 5

How did Cc1ccc(S(=O)(=O)N2CCN(c3ncnc4scc(-c5ccccc5)c34)CC2)cc1 do in these assays?
NadD inh: 14; CSN inh: 3; Rpn11 inh: 2; HNF4A DNA FP: 1

Screens as filed in PubChem.
